Assay outcomes deposited in PubChem by several laboratories.
Only some compounds are listed: those with a hit (about 2.1% of all), similar ones and a draw of the others.
STAT1 inh – STAT1 signaling inhibition. AID 920. NIH 3T3 STAT1-luciferase reporter, IFN-gamma, luminescence. inhibition, % at 5.5 µM. 200,000 tested, 0.35% active;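 active = inhibition above a set limit, the mean inhibition across all tested compounds plus 3 SD, cut at about 34% in these data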;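 note: 0% = IFN-gamma with DMSO and 100% = IFN-gamma with 300 µM nifuroxazide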
STAT3 blocker – STAT3 signaling inhibition | inhibition, % at 5.5 µM | 190,000 tested, 0.89% active | U3A cells, IL-6 STAT3-luciferase reporter, luminescence; host cell line lacks STAT1;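 active = inhibition above the mean inhibition across all screened compounds plus 3 SD, cut at about 44% in these data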;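 note: 0% = DMSO only wells and 100% = 100 µM nifuroxazide control wells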
L929 necroptosis – L929 zVAD cell death inhibition | L929 zVAD necroptosis rescue, ATP luminescence, 24 h; with zVAD 60 µM | viability rescue, % at 10 µM | 220,000 tested, 0.38% active;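 active = activation, scaled between plate controls, above about 75%, limit read from the data; inactive = activation under that limit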;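 note: 0% = zVAD with DMSO and 100% = DMSO alone without zVAD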
STAT3 act-1 – activators of IL-6 induced STAT3 signaling; U3A cells, IL-6 STAT3-luciferase reporter, luminescence; 100% = signal with IL-6 EC80 alone; activation (% of control), % at 5.6 µM; 190,000 tested, 0.91% active; AID 871;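 active = activation above the screen-wide mean of compound activation plus 3 SD, cut at about 130% in these data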;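 note: 0% = background luminescence of wells with medium and substrate only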
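Detection: reporter luminescence signal / Assay system: STAT1-lacking human U3A cells, STAT3 luciferase reporter / Incubation: compound pre-incubation 1 h before IL-6, then 6 h stimulation at 37 °C / Control set: IL-6-only high control / Read-out: % activation relative to IL-6 control / Probe or stimulus: Interleukin-6, 33 ng/mL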
TNF death inh – inhibitors of TNF-alpha induced necroptosis in Jurkat FADD-/- cells; 220,000 tested, 0.068% active; Jurkat FADD-/- TNF necroptosis rescue, ATP luminescence, 24 h; 0 = TNF only, 100 = no-TNF cells; activation (protection from cell death), % at 10 µM; AID 463075;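 active = activation, meaning protection from cell death, of at least 50% relative to plate controls; inactive = activation below 50%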;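 note: necroptosis triggered by 40 ng/mL TNF-alpha added together with compound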
STAT3 act-2 – confirmation of STAT3 signaling activators | shares compounds with STAT3 act-1 | U3A STAT3-luciferase reporter, IL-6 potentiation, luminescence; U3A cells lack STAT1; 100 means same as IL-6 alone | potentiation (% of control), % at 5.7 µM | 1,200 tested, 64% active;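 active = percent activation of the STAT3 luciferase reporter above a set limit taken from the earlier primary screen, cut at about 130% in these data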;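 note: 0% = background signal of medium plus substrate and 100% = median of IL-6 with DMSO wells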
NFkB act 2 – activates NF-kappaB, counter-screen to STAT3 activators; shares compounds with STAT3 act-1; human cells, NF-kappaB reporter activation; activation (% of control), % at 5.7 µM; 1,200 tested, 11% active; in the data active = activation above about 120%;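 note: reporter induced by TNF-alpha stimulation; 100% = median of stimulated DMSO wells and 0% = no signal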
STAT1 act STAT3c – activates STAT1, counter-screen to STAT3 activators; 1,200 tested, 13% active; AID 1318; activation (% of control), % at 5.7 µM; shares compounds with STAT3 act-1; NIH 3T3 STAT1-luciferase reporter, IFN-gamma, luminescence;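 active = activation above the solvent-only control well mean plus 3 SD, set per screening run, cut at about 120% in these data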;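 note: 100% = IFN-gamma with DMSO median signal so 100% means no change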
* hit, by the source's call; . = no result given.

SMILES | STAT1 inh | STAT3 blocker | L929 necroptosis | STAT3 act-1 | TNF death inh | STAT3 act-2 | NFkB act 2 | STAT1 act STAT3c
Cc1cc2c([nH]c3ccccc32)c2c1OC(C)(C)C=C2 | . | . | 2.4 | . | 3.7 | . | . | .
Cc1ccc(NC(=O)c2c(Cl)n(C)c3ccccc23)cc1 | -8.7 | -67.6 | 1.1 | 169.9* | -10.8 | 190.3* | 122.8* | 131.7*
Cc1ccc2[nH]c(C)c(/C=N/Nc3nc4ccccc4s3)c2c1 | -6.5 | -39.7 | 3.6 | 138.7* | 3.8 | 133.9* | 103.8 | 101.2
c1ccc2sc(Sc3ncnc4sccc34)nc2c1 | -11.4 | -61.0 | -0.3 | 151.5* | -11.6 | 159.3* | 97.3 | 101.7
COc1ccc(NC(=S)N2CCCC(c3nc4ccc(C)cc4[nH]3)C2)c(OC)c1 (centres undefined) | -4.0 | -0.5 | 1.1 | 106.7 | 3.8 | . | . | .
Cc1ccc(C)c(NC(=S)N2CCN(Cc3ccccc3)CC2)c1 | 0.9 | -2.7 | 0.9 | 109.1 | 0.0 | . | . | .
COc1cc(/C=N/Nc2snc(SC)c2C#N)ccc1O | 10.1 | -47.9 | 1.2 | 148.3* | -17.1 | 135.6* | 96.3 | 89.0
COc1ccc(NC(=S)Nc2ccccn2)c(OC)c1 | -40.4 | -7.8 | 0.0 | 113.8 | -0.5 | . | . | .
CN1/C(=C\C=Nc2ccc3ccccc3c2)C(C)(C)c2ccccc21 | 8.3 | -42.6 | -0.1 | 147.8* | -2.8 | 119.4 | 105.3 | 94.0
Cc1cccc(Nc2nnc(SC/C(O)=C(\C#N)c3nc4ccccc4[nH]3)s2)c1 | 9.7 | -55.3 | . | 143.3* | 3.7 | 153.0* | 102.3 | 95.5
CCOc1ccc(C(=O)c2cc([N+](=O)[O-])ccc2N2CCOCC2)cc1 | -25.4 | -68.4 | -0.9 | 166.0* | -13.3 | 127.1 | 164.8* | 131.6*
COc1ccc(C(=O)c2cc([N+](=O)[O-])ccc2N2CCOCC2)cc1 | -20.1 | -74.4 | -1.3 | 163.3* | -5.6 | 125.0 | 171.7* | 141.1*
O=c1cnnc(Nc2cccc(F)c2)[nH]1 | 2.4 | -51.2 | 0.6 | 142.5* | 0.3 | 148.0* | 104.0 | 93.0
Oc1ccc2ccccc2c1CNc1cnc2ccccc2c1 | 3.4 | -58.5 | -0.3 | 146.3* | -11.3 | 133.3* | 99.1 | 104.3
COc1cc(CN(C)C(C)C(=O)Nc2ccc([N+](=O)[O-])cc2Cl)ccc1OC(F)F (centres undefined) | 3.2 | -8.5 | 1.0 | 102.8 | -1.3 | . | . | .
CCOc1cc(-c2ccc(N)c(OCC)c2)ccc1N | 2.4 | -61.2 | -0.5 | 154.9* | -1.2 | 135.8* | 102.0 | 97.9
N#C/C(=C\c1ccc(-c2ccc(C(=O)O)cc2)o1)c1nc2ccccc2[nH]1 | -32.7 | -97.2 | 5.7 | 189.4* | 1.8 | 204.6* | 134.2* | 140.5*
Cn1nc(-c2ccc(Cl)cc2)c2cc(C(=O)NCC3CCCO3)sc21 (centres undefined) | 11.2 | -77.1 | 2.8 | 167.1* | 0.7 | 146.7* | 102.4 | 92.1
CC(=O)Nc1ccccc1NC(=O)C/C(C)=N/NC(=O)C(=O)Nc1cccc(Cl)c1C | -4.0 | 25.0 | 1.8 | 84.4 | 0.2 | . | . | .
O=C(Nc1ccccc1N1CCN(C(=O)c2ccccc2)CC1)c1cc2ccccc2o1 | 3.6 | -46.0 | 0.6 | 142.1* | -2.8 | 125.5 | 101.3 | 96.0
Oc1ccc2ccccc2c1/C=N/Nc1ccccc1 | 7.5 | -59.0 | -0.2 | 150.5* | -2.4 | 150.0* | 110.4 | 82.2
CCOC(=O)c1c2n(c3ccc(O)cc13)CCC2 | -2.3 | -71.8 | 0.5 | 163.5* | -0.6 | 82.3 | 103.7 | 101.9
COc1ccc(-n2c(-c3ccccc3)c[n+]3c2CCC3)cc1 | . | . | 0.0 | . | -8.1 | . | . | .
O=C(Cc1nnc(NC(=O)Nc2ccccc2F)s1)NCc1ccccc1 | . | . | 1.5 | . | 1.8 | . | . | .
COc1ccc(CC(=O)Nc2ccc(-c3cn4ccccc4n3)cc2)cc1 | -30.1 | 16.5 | 1.4 | 90.5 | 0.7 | . | . | .
SMILES | STAT1 inh | STAT3 blocker | L929 necroptosis | STAT3 act-1 | TNF death inh | STAT3 act-2 | NFkB act 2 | STAT1 act STAT3c
COc1ccc(-c2nc3nc(C)cc(C)n3n2)cc1 | -28.8 | -9.9 | -0.5 | 111.0 | -0.5 | . | . | .
c1ccc(-c2cn3nc(-c4ccccc4)cnc3n2)cc1 | -59.9 | 9.4 | 1.4 | 90.9 | 0.4 | . | . | .
O=C(CSc1ncc(-c2ccccc2)n1C1CCCC1)N1CCc2ccccc21 | 1.9 | -47.7 | -0.9 | 141.3* | -4.8 | 123.3 | 108.2 | 95.4
Cc1ccc(C(=O)c2cc([N+](=O)[O-])ccc2N2CCCCC2)c(C)c1 | 0.1 | -38.9 | -0.9 | 137.4* | -6.2 | 115.8 | 152.2* | 107.7
COC(=O)c1ccc(CC(=O)c2nc3ccccc3s2)cc1 | -2.5 | -0.7 | 0.8 | 105.5 | 0.4 | . | . | .
COc1ccc2ncn(-c3ccccc3)c2c1 | -8.4 | -32.6 | 87.9* | 136.5* | -3.3 | 105.8 | 88.8 | 105.5
c1ccc(-c2nnc(SCc3nc4ccccc4[nH]3)n2Cc2ccco2)nc1 | 13.8 | 13.5 | 1.6 | 94.9 | 0.2 | . | . | .
O=C(Nc1ccccc1)N1CCN(c2nc3ccccc3s2)CC1 | 0.2 | 40.5 | 0.7 | 68.7 | -2.0 | . | . | .
COc1cccc(-n2nnnc2SCC(=O)Nc2nc3c(s2)CCCC3)c1 | -0.2 | 5.5 | 0.4 | 97.2 | 0.0 | . | . | .
CN1CCN(CCCNC(=O)c2cc3c(-c4ccc(Cl)cc4)nn(C)c3s2)CC1 | 12.2 | -76.1 | 68.6 | 173.4* | -1.7 | 149.4* | 105.5 | 93.2
N#C/C(=C(/O)CSc1ncn[nH]1)c1nc2ccccc2[nH]1 | 7.9 | -46.9 | 0.1 | 142.9* | 1.7 | 151.8* | 107.3 | 99.6
CC1=CCC2C(=O)N(CCc3c[nH]c4ccccc34)C(=O)C2C1 (centres undefined) | 5.1 | -48.0 | 0.2 | 142.3* | 0.1 | 127.0 | 101.5 | 97.2
c1ccc(SCCN2CCc3ccccc3C2)cc1 | -14.3 | 11.3 | . | 93.2 | 4.6 | . | . | .
CCn1c(SC(C)C(=O)O)nc2sc3c(c2c1=O)CCC3 (centres undefined) | 0.8 | 8.6 | 0.1 | 98.0 | 1.9 | . | . | .
Cc1ccc(Nc2nnc(SC/C(O)=C(\C#N)c3nc4ccccc4[nH]3)s2)c(C)c1 | 4.7 | -60.5 | 0.0 | 144.7* | 3.7 | 150.9* | 106.2 | 89.1
Brc1ccc2ncnc(Nc3cccc4ccccc34)c2c1 | 27.7 | -42.1 | -0.2 | 147.3* | -10.4 | 163.2* | 97.3 | 87.8
O=C(Nc1ccccc1O)c1csc2c1CCCC2 | -8.0 | -54.8 | -0.2 | 150.7* | -1.5 | 149.0* | 118.2 | 97.5
